Test results taken from PubChem BioAssay AID504518 (Sanford-Burnham Center for Chemical Genomics, 2011).
The source made the active and inactive calls.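 How the source made its calls: active means mean IC50 at or below 20 µM; inactive means the rest.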

Tested on: HEK-293T NF-kB-Luc, TNFa-induced, luciferase luminescence 14 h
Test: TNFa-induced NF-kB reporter inhibition, SAR follow-up, selectivity assay for B-cell antigen receptor NF-kB inhibitors, cell-based, HEK-293T, luminescence (AID 504518)
Procedure, shortened: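 System: HEK-293-T cells carrying an NF-kB-driven luciferase reporter; Input: 6000 cells per well; Buffer or medium: phenol-red-free DMEM; Reagent: TNF-alpha, 0.1 ng/mL; Doses: compound dilution series, DMSO no higher than 1%; Times: 14 h compound exposure, 37 °C; Measured by: luciferase luminescence measured with SteadyGlo reagent.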

Row | Structure (SMILES) | IC50
1 | CCOc1ccc(-c2nc(CSCC(=O)NC)c(C)o2)cc1 | > 79 µM (inactive)
2 | COc1cccc(-c2cc(=O)c3cc(NC(=O)c4ccc(N(C)C)cc4)ccc3[nH]2)c1 | 15.2 µM
3 | CCCOc1ccc(-c2nc(CSCC(=O)NC3CC3)c(C)o2)cc1 | 31.5 µM (inactive)
4 | Cc1oc(-c2ccccc2)nc1CSCC(=O)NC1CC1 | > 79 µM (inactive)
5 | CCCOc1ccc(-c2nc(CSCC(=O)NCc3ccco3)c(C)o2)cc1 | 9.74 µM
6 | CCNC(=O)CCc1nc(-c2ccc(C(C)C)cc2)no1 | 21.3 µM (inactive)
7 | CCCCc1ccc(-c2noc(CCC(=O)NC)n2)cc1 | 1.98 µM
8 | Cc1oc(-c2ccccc2)nc1CSCC(=O)NCc1ccco1 | > 79 µM (inactive)
9 | CCNC(=O)CCc1nc(-c2ccc(C(C)(C)C)cc2)no1 | 35.8 µM (inactive)
10 | CCOc1ccc(-c2nc(CSCC(=O)NCc3ccco3)c(C)o2)cc1 | 21.4 µM (inactive)
11 | Cc1oc(-c2ccc(OC(F)(F)F)cc2)nc1CSCC(=O)O | 0.11 µM
12 | CCC(C)NC(=O)CCc1nc(-c2ccccc2)no1 (stereo not drawn) | > 79 µM (inactive)
13 | CCOc1ccc(-c2noc(CCC(=O)O)n2)cc1 | 10.6 µM
14 | O=C(O)CCc1nc(-c2ccccc2)no1 | > 79 µM (inactive)
15 | CNC(=O)CCc1nc(-c2ccc(C(C)(C)C)cc2)no1 | 66.8 µM (inactive)
16 | COc1ccc(C(=O)Nc2ccc3[nH]c(-c4cccc(OC)c4)cc(=O)c3c2)cc1 | > 79 µM (inactive)
17 | CCNC(=O)CCc1nc(-c2ccccc2C)no1 | > 79 µM (inactive)
18 | CCCCc1ccc(-c2noc(CCC(=O)NC(C)CC)n2)cc1 (stereo not drawn) | 0.51 µM
19 | CC(C)Nc1ccc(C(CC(=O)O)NC(=O)c2ccccc2)cc1[N+](=O)[O-] (stereo not drawn) | > 79 µM (inactive)
20 | CCOc1ccc(-c2nc(CSCC(=O)N3CCOCC3)c(C)o2)cc1 | 64.6 µM (inactive)
21 | CCOc1ccc(-c2nc(CSCC(=O)O)c(C)o2)cc1 | 0.04 µM
22 | CCC(C)NC(=O)CCc1nc(-c2ccc(C(C)(C)C)cc2)no1 (stereo not drawn) | 3 µM
23 | O=C(CCc1nc(-c2ccccc2)no1)NC1CC1 | > 79 µM (inactive)
24 | CCNC(=O)CCc1nc(-c2cccc(OC)c2)no1 | > 79 µM (inactive)
25 | CCNC(=O)CCc1nc(-c2c(Cl)cccc2Cl)no1 | > 79 µM (inactive)
26 | Cc1oc(-c2ccc(C(F)(F)F)cc2)nc1CSCC(=O)NC1CC1 | 24.4 µM (inactive)

Row | Structure (SMILES) | IC50
27 | COc1ccc(-c2nc(CSCC(=O)NCc3ccco3)c(C)o2)cc1 | 35.8 µM (inactive)
28 | Cc1oc(-c2ccc(OC(F)(F)F)cc2)nc1CSCC(=O)NC1CC1 | 27.9 µM (inactive)
29 | CCc1ccc(-c2nc(CSCC(=O)NC3CC3)c(-c3ccccc3)o2)cc1 | > 79 µM (inactive)
30 | CCCOc1ccc(-c2nc(CSCC(=O)O)c(C)o2)cc1 | 0.03 µM
31 | C#CCNC(=O)CSCc1nc(-c2ccc(OCC)cc2)oc1C | > 79 µM (inactive)
32 | CCOc1ccc(-c2nc(CSCC(=O)NCC3CC3)c(C)o2)cc1 | 55.4 µM (inactive)
33 | CCNC(=O)CCc1nc(-c2cccc(C)c2)no1 | > 79 µM (inactive)
34 | Cc1ccc(-c2nc(CSCC(=O)NC3CC3)c(C)o2)cc1 | 71.1 µM (inactive)
35 | COC(=O)CCc1nc(-c2ccc(C(C)(C)C)cc2)no1 | 0.22 µM
36 | CCCCc1ccc(-c2noc(CCC(=O)NC3CC3)n2)cc1 | 0.55 µM
37 | CC(C)c1ccc(-c2noc(CCC(=O)NC3CC3)n2)cc1 | 3.11 µM
38 | CCOc1ccc(-c2nc(CSCC(=O)NC3CCC3)c(C)o2)cc1 | 38.7 µM (inactive)
39 | CCOc1ccc(-c2nc(CSCC(=O)N(C)C)c(C)o2)cc1 | 78.5 µM (inactive)
40 | CCOc1ccccc1-c1nc(CSCC(=O)NC2CC2)c(C)o1 | > 79 µM (inactive)
41 | CC(C)(C)NC(=O)CCc1nc(-c2ccccc2)no1 | > 79 µM (inactive)
42 | CC(C)(C)c1ccc(-c2noc(CCC(=O)NC3CCC3)n2)cc1 | 1.18 µM
43 | CCOc1ccc(-c2nc(CSCC(=O)NC3CC3)c(C)o2)cc1 | > 79 µM (inactive)
44 | CC(C)(C)c1ccc(-c2noc(CCC(=O)O)n2)cc1 | 0.29 µM
45 | Cc1oc(-c2ccc(C(F)(F)F)cc2)nc1CSCC(=O)O | 0.38 µM
46 | CCc1ccc(-c2nc(CSCC(=O)NCc3ccco3)c(C)o2)cc1 | > 79 µM (inactive)
47 | CCNC(=O)CCc1nc(-c2ccc(OCC)cc2)no1 | > 79 µM (inactive)
48 | CCc1ccc(-c2noc(CCC(=O)NC(C)(C)C)n2)cc1 | 22 µM (inactive)
49 | COc1ccc(-c2nc(CSCC(=O)NC3CC3)c(C)o2)cc1 | > 79 µM (inactive)
50 | COc1cccc(-c2cc(=O)c3cc(NC(=O)c4ccccc4)ccc3[nH]2)c1 | > 79 µM (inactive)
51 | CCOc1ccc(-c2nc(CSCC(N)=O)c(C)o2)cc1 | > 79 µM (inactive)
52 | CCCCc1ccc(-c2noc(CCC(=O)NC(C)(C)C)n2)cc1 | 0.66 µM

Row | Structure (SMILES) | IC50
53 | CCOc1ccccc1-c1nc(CSCC(=O)O)c(C)o1 | > 79 µM (inactive)
54 | CCc1ccc(-c2nc(CSCC(=O)NC3CC3)c(C)o2)cc1 | 42.2 µM (inactive)
55 | CCOc1cccc(-c2nc(CSCC(=O)NC3CC3)c(C)o2)c1 | > 79 µM (inactive)
56 | CCOC(=O)CC(NC(=O)c1ccc(Br)cc1)c1ccc(F)c([N+](=O)[O-])c1 (stereo not drawn) | 73.4 µM (inactive)
57 | CCC(C)NC(=O)CCc1nc(-c2ccc(C(C)C)cc2)no1 (stereo not drawn) | 3.48 µM
58 | CNC(=O)CCc1nc(-c2ccc(C(C)C)cc2)no1 | 56.9 µM (inactive)
59 | CCCCOc1ccc(-c2nc(CSCC(=O)NC3CC3)c(C)o2)cc1 | 11.1 µM
60 | CC(C)c1ccc(-c2noc(CCC(=O)NC(C)(C)C)n2)cc1 | 5 µM
61 | CCc1ccc(-c2noc(CCC(=O)NC)n2)cc1 | > 79 µM (inactive)
62 | CC(C)(C)c1ccc(-c2noc(CCC(=O)NC3CC3)n2)cc1 | 12 µM
63 | CCN(CC)C(=O)CCc1nc(-c2ccc(C(C)(C)C)cc2)no1 | 16.8 µM
64 | CN(C)C(=O)CCc1nc(-c2ccc(C(C)(C)C)cc2)no1 | 42.2 µM (inactive)
65 | CCNC(=O)CCc1nc(-c2ccc(CC)cc2)no1 | 65.3 µM (inactive)
66 | CCNC(=O)CCc1nc(-c2ccccc2Cl)no1 | > 79 µM (inactive)
67 | CCCCc1ccc(-c2noc(CCC(=O)NCC)n2)cc1 | 0.77 µM
68 | CCOc1ccc(-c2nc(CSCC(=O)NC3CC3)c(-c3ccccc3)o2)cc1 | > 79 µM (inactive)
69 | CCc1ccc(-c2noc(CCC(=O)NC(C)CC)n2)cc1 (stereo not drawn) | 14.1 µM
70 | CCCCOc1ccc(-c2nc(CSCC(=O)O)c(C)o2)cc1 | 0.04 µM
71 | CNC(=O)CCc1nc(-c2ccccc2)no1 | > 79 µM (inactive)
72 | CC(C)(C)c1ccc(-c2noc(CCC(N)=O)n2)cc1 | 0.78 µM
73 | CCc1ccc(-c2noc(CCC(=O)NC3CC3)n2)cc1 | 21.1 µM (inactive)
74 | CCCCOc1ccc(-c2nc(CSCC(=O)NCc3ccco3)c(C)o2)cc1 | 13.1 µM
75 | CCNC(=O)CCc1nc(-c2ccccc2)no1 | > 79 µM (inactive)
76 | Cc1ccc(-c2nc(CSCC(=O)NCc3ccco3)c(C)o2)cc1 | 33.6 µM (inactive)
77 | CCNC(=O)CCc1nc(-c2cccc(F)c2)no1 | > 79 µM (inactive)
78 | CCOc1ccc(-c2nc(CSCC(=O)NC(C)(C)C)c(C)o2)cc1 | 37.7 µM (inactive)
